# Measurements taken from ChEMBL document CHEMBL1149274, “Stereochemical analysis of (hydroxyethyl)urea peptidomimetic inhibitors of gamma-secretase” (J Med Chem, 2004).
# Assays:
# [1] = molecular target: Gamma-secretase; test: Inhibition of gamma secretase in CHO cells expressing human APP after 4 hrs by ELISA; type: cell-based
# Outline: (§1)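 CHO 7w cells stably expressing the 751-residue APP splice variant, grown to confluence in DMEM with 200 μg/mL G418. Compounds were added from DMSO stocks to a final 1% DMSO; vehicle-only wells served as controls. After 4 or 24 h, the medium was spun at 3000g for 5 min. Aβ40 and Aβ42 were measured by sandwich ELISA (capture 2G3/21F12, biotinylated 3D6 reporter, TMB read at 455 nm). Mean ± SD of three experiments.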
# [2] = molecular target: Gamma-secretase; test: Inhibition of gamma secretase in CHO cells expressing human APP after 24 hrs by ELISA; type: cell-based; outline: as §1
# [3] = molecular target: Gamma-secretase; test: Inhibition of gamma secretase isolated from HeLa cells by ELISA; type: cell-free, Homo sapiens
# Outline: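 HeLa membranes were washed in 0.1 M Na2CO3, pH 11.3, then solubilized in 1% CHAPSO. The preparation (0.2 mg protein/mL) was incubated with compound or DMSO and the C100Flag substrate at 37 °C for 0 or 4 h. Reactions were stopped with 0.5% SDS and boiling for 5 min. Aβ x-40 and x-42 products were measured by sandwich ELISA (capture 2G3/21F12, biotinylated 266 reporter).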
# [4] = molecular target: Gamma-secretase; test: Inhibition of gamma secretase in CHO cells expressing human APP by ELISA; type: cell-based; outline: as §1
Compound,IC50 [1] [µM],IC50 [2] [µM],IC50 [3] [µM],IC50 [4] [µM]
CC(C)C[C@H](NC(=O)[C@@H](CC(C)C)NC(=O)N(Cc1ccccc1)C[C@@H](O)[C@@H](Cc1ccccc1)NC(=O)OC(C)(C)C)C(=O)OC(C)(C)C,0.6,7,–,–
COC(=O)[C@H](NC(=O)[C@@H](CC(C)C)NC(=O)N(Cc1ccccc1)C[C@@H](O)[C@@H](Cc1ccccc1)NC(=O)[C@@H](CC(C)C)NC(=O)OC(C)(C)C)C(C)C,–,–,0.9,2
COC(=O)[C@H](NC(=O)[C@@H](CC(C)C)NC(=O)N(Cc1ccccc1)C[C@@H](O)[C@@H](Cc1ccccc1)NC(=O)[C@H](NC(=O)OC(C)(C)C)C(C)C)C(C)C,–,–,3,7
COC(=O)[C@H](NC(=O)[C@@H](CC(C)C)NC(=O)N(CC(C)C)C[C@@H](O)[C@@H](Cc1ccccc1)NC(=O)OC(C)(C)C)C(C)C,–,–,2,5
COC(=O)[C@@H](C)NC(=O)[C@@H](CC(C)C)NC(=O)N(Cc1ccccc1)C[C@@H](O)[C@@H](Cc1ccccc1)NC(=O)OC(C)(C)C,–,–,2,7
COC(=O)[C@H](NC(=O)[C@H](CC(C)C)NC(=O)N(Cc1ccccc1)C[C@@H](O)[C@H](Cc1ccccc1)NC(=O)OC(C)(C)C)C(C)C,–,–,0.6,1
COC(=O)[C@H](CC(C)C)NC(=O)[C@H](CC(C)C)NC(=O)N(Cc1ccccc1)C[C@@H](O)[C@H](Cc1ccccc1)NC(=O)OC(C)(C)C,0.6,9.4,0.03,0.6
CC(C)C[C@H](NC(=O)N(Cc1ccccc1)C[C@@H](O)[C@H](Cc1ccccc1)NC(=O)OC(C)(C)C)C(=O)N[C@H](CC(C)C)C(=O)OC(C)(C)C,0.4,5,–,–
COC(=O)[C@H](NC(=O)[C@@H](CC(C)C)NC(=O)N(C)C[C@@H](O)[C@@H](Cc1ccccc1)NC(=O)OC(C)(C)C)C(C)C,–,–,7,12
COC(=O)[C@@H](Cc1ccccc1)NC(=O)[C@@H](CC(C)C)NC(=O)N(Cc1ccccc1)C[C@@H](O)[C@@H](Cc1ccccc1)NC(=O)OC(C)(C)C,–,–,0.8,3
COC(=O)[C@@H](NC(=O)[C@H](CC(C)C)NC(=O)N(Cc1ccccc1)C[C@@H](O)[C@H](Cc1ccccc1)NC(=O)OC(C)(C)C)C(C)C,0.4,18,0.01,0.4
COC(=O)[C@@H](NC(=O)[C@@H](CC(C)C)NC(=O)N(Cc1ccccc1)C[C@@H](O)[C@@H](Cc1ccccc1)NC(=O)OC(C)(C)C)C(C)C,–,–,0.8,8
COC(=O)[C@H](NC(=O)[C@@H](CC(C)C)NC(=O)N(Cc1ccccc1)C[C@@H](O)[C@H](Cc1ccccc1)NC(=O)OC(C)(C)C)C(C)C,–,–,0.03,0.6
COC(=O)[C@H](NC(=O)[C@@H](C)NC(=O)N(Cc1ccccc1)C[C@@H](O)[C@@H](Cc1ccccc1)NC(=O)OC(C)(C)C)C(C)C,–,–,3,10
COC(=O)[C@H](NC(=O)[C@@H](CC(C)C)NC(=O)N(Cc1ccccc1)C[C@@H](O)[C@@H](Cc1ccccc1)NC(=O)OC(C)(C)C)C(C)C,2,17,0.1,2
CC(C)C[C@H](NC(=O)N(Cc1ccccc1)C[C@@H](O)[C@H](Cc1ccccc1)NC(=O)OC(C)(C)C)C(=O)N[C@H](C(=O)OC(C)(C)C)C(C)C,0.3,6,–,–
COC(=O)[C@H](NC(=O)[C@@H](CC(C)C)NC(=O)N(Cc1ccccc1)C[C@H](O)[C@@H](Cc1ccccc1)NC(=O)OC(C)(C)C)C(C)C,–,–,3,10
COC(=O)[C@@H](NC(=O)[C@H](CC(C)C)NC(=O)N(Cc1ccccc1)C[C@@H](O)[C@@H](Cc1ccccc1)NC(=O)OC(C)(C)C)C(C)C,–,–,0.01,0.4
COC(=O)[C@@H](CC(C)C)NC(=O)N(Cc1ccccc1)C[C@@H](O)[C@@H](Cc1ccccc1)NC(=O)OC(C)(C)C,–,–,6,15
COC(=O)[C@H](NC(=O)[C@H](CC(C)C)NC(=O)N(Cc1ccccc1)C[C@@H](O)[C@@H](Cc1ccccc1)NC(=O)OC(C)(C)C)C(C)C,–,–,0.08,0.8
COC(=O)[C@@H](CC(C)C)NC(=O)[C@@H](CC(C)C)NC(=O)N(Cc1ccccc1)C[C@@H](O)[C@@H](Cc1ccccc1)NC(=O)OC(C)(C)C,3,9,0.2,3
COC(=O)[C@H](NC(=O)[C@@H](CC(C)C)NC(=O)N(C[C@@H](O)[C@@H](Cc1ccccc1)NC(=O)OC(C)(C)C)C(C)C)C(C)C,–,–,4,8
COC(=O)[C@@H](NC(=O)[C@@H](CC(C)C)NC(=O)N(Cc1ccccc1)C[C@@H](O)[C@H](Cc1ccccc1)NC(=O)OC(C)(C)C)C(C)C,–,–,0.06,0.8
COC(=O)[C@H](NC(=O)[C@@H](Cc1ccccc1)NC(=O)N(Cc1ccccc1)C[C@@H](O)[C@@H](Cc1ccccc1)NC(=O)OC(C)(C)C)C(C)C,–,–,9,24
CC(C)C[C@@H](NC(=O)N(Cc1ccccc1)C[C@@H](O)[C@@H](Cc1ccccc1)NC(=O)OC(C)(C)C)C(=O)N[C@@H](C(=O)OC(C)(C)C)C(C)C,3,6.2,–,–
COC(=O)[C@H](NC(=O)[C@H](NC(=O)N(Cc1ccccc1)C[C@@H](O)[C@@H](Cc1ccccc1)NC(=O)OC(C)(C)C)C(C)C)C(C)C,–,–,2,12
COC(=O)[C@H](NC(=O)[C@@H](CC(C)C)NC(=O)N(Cc1ccccc1)C[C@@H](O)[C@@H](Cc1ccccc1)NC(=O)[C@@H](Cc1ccccc1)NC(=O)OC(C)(C)C)C(C)C,–,–,2,8
COC(=O)[C@@H](CC(C)C)NC(=O)[C@@H](CC(C)C)NC(=O)N(Cc1ccccc1)C[C@H](O)[C@@H](Cc1ccccc1)NC(=O)OC(C)(C)C,–,–,2,8
COC(=O)[C@H](NC(=O)[C@@H](CC(C)C)NC(=O)N(Cc1ccccc1)C[C@@H](O)[C@@H](Cc1ccccc1)NC(=O)[C@@H](C)NC(=O)OC(C)(C)C)C(C)C,–,–,12,30
